According to ChEMBL document CHEMBL3244395, “Antimycotic imidazoles. 2. Synthesis and antifungal properties of esters of 1-[2-hydroxy(mercapto)-2-phenylethyl]-1H-imidazoles” (J Med Chem, 1978):
Active and inactive are the calls of the source. No cut-off for these calls is given here.

Experiments:
[1] = Lipophilic-hydrophilic balance, Rm of the compound assessed as change in compound Rm to miconazole Rm by reverse-phase TLC method; format: physicochemical; details: silicone oil-impregnated silica gel, MeCN-H2O-AcOH
[2] = system: Nannizzia gypsea; assay: Antifungal activity against Microsporum gypseum assessed as lowest concentration required for total inhibition broth dilution assay; format: functional; details: read-out: MIC100
Summary of the method: (§1)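 Broth dilution against dermatophytes, C. albicans ATCC 10231 and 14053, and C. neoformans. The end point is the lowest concentration with total inhibition. "<" marks the lowest level tested, and ">" marks partial growth at that dilution.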

[3] = system: Epidermophyton floccosum; assay: Antifungal activity against Epidermophyton floccosum assessed as lowest concentration required for total inhibition broth dilution assay; format: functional; details: read-out: MIC100; summary of the method: as §1
[4] = system: Trichophyton mentagrophytes; assay: Antifungal activity against Trichophyton mentagrophytes assessed as lowest concentration required for total inhibition broth dilution assay; format: functional; details: read-out: MIC100; summary of the method: as §1
[5] = system: Candida albicans; assay: Antifungal activity against Candida albicans ATCC 10231 assessed as lowest concentration required for total inhibition by broth dilution assay; format: functional; details: read-out: MIC100; summary of the method: as §1
[6] = system: Candida albicans; assay: Antifungal activity against Candida albicans ATCC 14053 assessed as lowest concentration required for total inhibition by broth dilution assay; format: functional; details: read-out: MIC100; summary of the method: as §1
[7] = system: Cryptococcus neoformans; assay: Antifungal activity against Cryptococcus neoformans assessed as lowest concentration required for total inhibition by broth dilution assay; format: functional; details: read-out: MIC100; summary of the method: as §1
[8] = system: Staphylococcus aureus; assay: Antibacterial activity against Staphylococcus aureus ATCC 12600 assessed as lowest concentration required for total inhibition by broth microdilution assay; format: functional; details: for MIC: read-out: MIC100
Summary of the method: (§2)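 Broth microdilution against the listed ATCC […] strains. The value is the lowest concentration giving total inhibition. "<" marks the lowest level tested, and ">" marks partial growth at that dilution.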

[9] = system: Enterococcus faecalis; assay: Antibacterial activity against Streptococcus faecalis ATCC 14506 assessed as lowest concentration required for total inhibition by broth microdilution assay; format: functional; details: for MIC: read-out: MIC100; summary of the method: as §2
[10] = system: Cutibacterium acnes; assay: Antibacterial activity against Corynebacterium acnes ATCC 11828 assessed as lowest concentration required for total inhibition by broth microdilution assay; format: functional; details: for MIC: read-out: MIC100; summary of the method: as §2
[11] = system: Erysipelothrix rhusiopathiae; assay: Antibacterial activity against Erysipelothrix insidiosa ATCC 19414 assessed as lowest concentration required for total inhibition by broth microdilution assay; format: functional; details: for MIC: read-out: MIC100; summary of the method: as §2
[12] = system: Pasteurella multocida; assay: Antibacterial activity against Pasteurella multocida ATCC 19427 assessed as lowest concentration required for total inhibition by broth microdilution assay; format: functional; details: for MIC: read-out: MIC100; summary of the method: as §2
[13] = system: Candida albicans; assay: Antifungal activity against Candida albicans in mouse vaginal infection model compound applied intravaginally as 2% formulation in an aqueous propylene glycol cream for 4 days bid; format: functional, organism-based; details: Vagina
Summary of the method: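 Mice with vaginal C. albicans infection, following Wildfeuer's method. The compound was applied intravaginally as a 2% formulation in an aqueous propylene glycol cream, twice daily for 4 days. Read-out was animals cured over total number infected.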

Compound | deltaRm [1] | MIC [2] | MIC [3] | MIC [4] | MIC [5] | MIC [6] | MIC [7] | MIC [8] | MIC [9] | MIC [10] | MIC [11] | MIC [12] | Activity [13] | MIC100 [8] | MIC100 [9] | MIC100 [10] | MIC100 [11] | MIC100 [12]
CC(C)COC(=S)SC(Cn1ccnc1)c1ccc(Cl)cc1Cl.O=[N+]([O-])O (configuration not stated) | 0.17 | 3 µg/mL | < 0.1 µg/mL | 3 µg/mL | 30 µg/mL | 10 µg/mL | < 0.3 µg/mL | – | – | – | – | – | – | – | – | – | – | –
CCCCCCCCOC(=S)SC(Cn1ccnc1)c1ccc(Cl)cc1Cl.O=[N+]([O-])O (configuration not stated) | 1.23 | 30 µg/mL | 1 µg/mL | 30 µg/mL | 100 µg/mL | 100 µg/mL | < 1 µg/mL | > 100 µg/mL | 1 µg/mL | 100 µg/mL | 30 µg/mL | 1 µg/mL | – | – | – | – | – | –
CCCCOC(=S)SC(Cn1ccnc1)c1ccc(Cl)cc1Cl.O=[N+]([O-])O (configuration not stated) | 0.19 | 3 µg/mL | < 0.1 µg/mL | 3 µg/mL | 30 µg/mL | 10 µg/mL | 1 µg/mL | – | – | – | – | – | Active | – | – | – | – | –
O=C(O)C(=O)O.S=C(OCc1ccccc1)SC(Cn1ccnc1)c1ccc(Cl)cc1Cl (configuration not stated) | -0.21 | 10 µg/mL | < 0.1 µg/mL | 1 µg/mL | 30 µg/mL | 10 µg/mL | < 0.3 µg/mL | – | – | – | – | – | – | – | – | – | – | –
CC(C)(C)SC(=O)SC(Cn1ccnc1)c1ccc(Cl)cc1Cl.O=[N+]([O-])O (configuration not stated) | 0.05 | 10 µg/mL | < 0.1 µg/mL | 3 µg/mL | 30 µg/mL | 30 µg/mL | 3 µg/mL | 3 µg/mL | 10 µg/mL | 100 µg/mL | 100 µg/mL | 1 µg/mL | – | – | – | – | – | –
O=C(OC(Cn1ccnc1)c1ccc(Cl)cc1Cl)c1ccc(Cl)cc1Cl.O=[N+]([O-])O (configuration not stated) | -0.24 | 30 µg/mL | < 0.1 µg/mL | 30 µg/mL | 300 µg/mL | 300 µg/mL | 3 µg/mL | – | – | – | – | – | – | – | – | – | – | –
CCCCCCOC(=O)OC(Cn1ccnc1)c1ccc(Cl)cc1Cl.O=[N+]([O-])O (configuration not stated) | -0.17 | 30 µg/mL | < 0.3 µg/mL | 30 µg/mL | 100 µg/mL | 100 µg/mL | 30 µg/mL | – | – | – | – | – | – | – | – | – | – | –
CCCCCOC(=S)SC(Cn1ccnc1)c1ccc(Cl)cc1Cl.O=[N+]([O-])O (configuration not stated) | 0.37 | 3 µg/mL | < 0.1 µg/mL | 3 µg/mL | 3 µg/mL | 3 µg/mL | < 1 µg/mL | 3 µg/mL | 10 µg/mL | > 100 µg/mL | 100 µg/mL | 1 µg/mL | – | – | – | – | – | –
CCCOC(=S)SC(Cn1ccnc1)c1ccc(Cl)cc1Cl.O=[N+]([O-])O (configuration not stated) | -0.03 | 10 µg/mL | < 0.1 µg/mL | 10 µg/mL | 100 µg/mL | 30 µg/mL | < 0.3 µg/mL | – | – | – | – | – | Active | – | – | – | – | –
CCCCOC(=O)SC(Cn1ccnc1)c1ccc(Cl)cc1Cl.O=[N+]([O-])O (configuration not stated) | -0.14 | 30 µg/mL | < 0.1 µg/mL | 10 µg/mL | 30 µg/mL | 30 µg/mL | < 0.3 µg/mL | – | – | – | – | – | – | – | – | – | – | –
O=[N+]([O-])O.S=C(OC1CCCCC1)SC(Cn1ccnc1)c1ccc(Cl)cc1Cl (configuration not stated) | 0.43 | 3 µg/mL | < 0.1 µg/mL | 3 µg/mL | 3 µg/mL | 3 µg/mL | < 1 µg/mL | – | – | – | – | – | – | – | – | – | – | –
O=C(Cc1ccc(Cl)cc1)OC(Cn1ccnc1)c1ccc(Cl)cc1Cl.O=[N+]([O-])O (configuration not stated) | -0.41 | 100 µg/mL | < 0.1 µg/mL | 30 µg/mL | 100 µg/mL | 100 µg/mL | 3 µg/mL | – | – | – | – | – | – | – | – | – | – | –
GENTAMICIN | – | – | – | – | – | – | – | – | – | – | – | – | – | 1 µg/mL | 30 µg/mL | 1 µg/mL | 30 µg/mL | < 0.1 µg/mL
CCCCCCCCCCCC(=O)OC(Cn1ccnc1)c1ccc(Cl)cc1Cl.O=[N+]([O-])O (configuration not stated) | 1.1 | > 100 µg/mL | 1 µg/mL | > 100 µg/mL | > 300 µg/mL | > 300 µg/mL | < 1 µg/mL | 10 µg/mL | 100 µg/mL | > 100 µg/mL | 10 µg/mL | 1 µg/mL | – | – | – | – | – | –
CCCCCCC(=O)OC(Cn1ccnc1)c1ccc(Cl)cc1Cl.O=[N+]([O-])O (configuration not stated) | -0.16 | 30 µg/mL | < 0.1 µg/mL | 30 µg/mL | 100 µg/mL | 100 µg/mL | 3 µg/mL | – | – | – | – | – | – | – | – | – | – | –
CCCCCCCCOC(=O)OC(Cn1ccnc1)c1ccc(Cl)cc1Cl.O=[N+]([O-])O (configuration not stated) | 0.4 | 10 µg/mL | < 0.1 µg/mL | 10 µg/mL | 300 µg/mL | 30 µg/mL | 3 µg/mL | – | – | – | – | – | – | – | – | – | – | –
